We go through 1 compound from ChEMBL document CHEMBL4024779, “Novel Terminal Bipheny-Based Diapophytoene Desaturases (CrtN) Inhibitors as Anti-MRSA/VISR/LRSA Agents with Reduced hERG Activity” (J Med Chem, 2018).

Activity calls are given as the source filed them.

Data set [1] has as its system Staphylococcus aureus. Kind of data set: In vivo anti-virulence activity against Staphylococcus aureus Newman infected in BALB/c mouse model assessed as reduction in bacterial load in heart at 0.4 mg bid for 3.5 days administered orally 6 hrs post infection by serial dilution method relative to vancomycin. It is filed as functional. On the set-up: scale not given: the % may be the effect or the level left. Put shortly: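 Mice got 3.1 × 10^7 CFU S. aureus Newman by retro-orbital injection. Oral compound was given b.i.d. for 3.5 d, starting 6 h after infection. […] Log10 CFU was counted per kidney and per heart.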

Another data set deals with Cytochrome P450 2C9 (Homo sapiens, UniProt P11712). Kind of data set: Inhibition of CYP2C9 in human liver microsomes using diclofenac as substrate upto 10 uM after 10 mins in presence of NADPH by LC-MS/MS analysis. It is filed as ADME. For orientation: Microsomes from liver hold many membrane-bound enzymes, among them those of drug oxidation.
The nature of data set [2]: Half life in Sprague-Dawley rat at 10 mg/kg, ip administered as single dose by LC-MS/MS analysis. It is filed as ADME, organism-based. The settings on record: in vivo.
Data set [3] concerns the target T1, 4,4'-diapophytoene desaturase (4,4'-diaponeurosporene-forming) (Staphylococcus aureus (strain USA300)) (UniProt Q2FDU6).
T1 sequence (whole entry): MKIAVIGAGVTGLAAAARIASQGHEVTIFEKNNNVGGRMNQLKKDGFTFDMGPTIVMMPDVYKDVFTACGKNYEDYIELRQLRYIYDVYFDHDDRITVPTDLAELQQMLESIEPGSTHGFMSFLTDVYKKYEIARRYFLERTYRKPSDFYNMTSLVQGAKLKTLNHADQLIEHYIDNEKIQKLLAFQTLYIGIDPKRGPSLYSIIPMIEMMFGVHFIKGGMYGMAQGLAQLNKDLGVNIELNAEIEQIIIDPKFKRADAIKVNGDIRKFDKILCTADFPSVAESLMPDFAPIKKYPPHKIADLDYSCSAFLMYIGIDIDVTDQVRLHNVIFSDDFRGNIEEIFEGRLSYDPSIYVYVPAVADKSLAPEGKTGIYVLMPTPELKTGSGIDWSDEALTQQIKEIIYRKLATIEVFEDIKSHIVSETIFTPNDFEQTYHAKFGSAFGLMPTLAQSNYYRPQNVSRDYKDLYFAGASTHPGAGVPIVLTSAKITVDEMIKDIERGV
The settings on record: Staphylococcus aureus LAC, 1 uM.

A short description of data set [4]: Tmax in Sprague-Dawley rat at 5 mg/kg, iv administered as single dose by LC-MS/MS analysis. It counts as ADME, organism-based. The settings on record: in vivo.
Data set [5] relates to Staphylococcus aureus. Kind of data set: In vivo anti-virulence activity against methicillin-resistant Staphylococcus aureus NF65Y infected in BALB/c mouse model assessed as reduction in bacterial load in heart at 0.1 mg bid for 3.5 days administered intraperitoneally 6 hrs post infection by serial dilution method relative to vancomycin. It is filed as functional, organism-based. Put shortly: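 Mice infected retro-orbitally with S. aureus NF65Y (3.5 × 10^8 CFU) or XN108 (2.1 × 10^8 CFU). Test compound given i.p. b.i.d. starting 6 h post-infection. […] Log10 CFU per kidney and heart counted. Two-tailed Mann−Whitney test.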

The nature of data set [6]: Tmax in mouse at 10 mg/kg, po administered as single dose by LC-MS/MS analysis. It counts as ADME, organism-based. To be noted: in vivo.
The nature of data set [7]: Cmax in Sprague-Dawley rat at 5 mg/kg, iv administered as single dose by LC-MS/MS analysis. It counts as ADME, organism-based. More on the design: dose 5 mg/kg, route intravenous. To be noted: in vivo.
A short description of data set [8]: AUC (0 to infinity) in mouse at 10 mg/kg, po administered as single dose by LC-MS/MS analysis. It counts as ADME, organism-based. More on the design: dose 10 mg/kg, time infinity, route oral. To be noted: in vivo.

Cytochrome P450 2C9, sequence (P11712 whole entry): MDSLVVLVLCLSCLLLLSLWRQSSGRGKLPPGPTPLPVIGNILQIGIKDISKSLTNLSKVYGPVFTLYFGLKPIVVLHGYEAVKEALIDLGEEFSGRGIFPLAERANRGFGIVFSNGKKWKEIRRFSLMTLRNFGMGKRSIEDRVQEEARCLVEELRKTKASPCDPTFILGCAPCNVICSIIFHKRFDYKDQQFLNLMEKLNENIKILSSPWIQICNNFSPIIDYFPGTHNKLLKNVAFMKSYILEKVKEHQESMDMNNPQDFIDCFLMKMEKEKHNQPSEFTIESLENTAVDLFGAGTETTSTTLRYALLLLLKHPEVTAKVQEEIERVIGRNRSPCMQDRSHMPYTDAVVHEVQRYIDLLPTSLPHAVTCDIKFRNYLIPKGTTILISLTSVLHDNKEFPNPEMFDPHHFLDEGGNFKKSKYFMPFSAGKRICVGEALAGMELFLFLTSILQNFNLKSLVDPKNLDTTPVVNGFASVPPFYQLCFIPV

Broadly, the IC50 is the midpoint of a concentration-inhibition curve. As a reminder, the half-life is the time needed for the level to fall by half in the phase considered. What is called Tmax is the time at which the peak concentration occurs. A word on the Cmax: it is the highest concentration seen after dosing. For orientation: AUC(0-inf) means the area under the concentration-time curve extrapolated to infinity. For the compound `CN(C/C=C/c1ccc(-c2ccccc2)cc1)Cc1coc2ccccc12.Cl`, the Activity with Staphylococcus aureus [1] is listed as >55.3%. In addition, at Cytochrome P450 2C9, the IC50 was > 10 µM. For the same compound, the half-life in data set [2] was 7.61 h. Also, the Survival in [3] was 2.3%. Besides, the Tmax in data set [4] was found to be 4.8 min; in data set [6], 2 h. Moreover, the outcome with Staphylococcus aureus [5] was Active. Moreover, the Cmax in data set [7] is 4610 ng/mL. The AUC(0-inf) in data set [8] is 4560 ng·h/mL.
